Experimental data collected from several papers.
CYP2D6: Cytochrome P450 2D6 (CYP2D6, Homo sapiens, UniProt P10635)

The Vd of `N=c1c2c(-c3ccccc3)c(-c3ccccc3)n(Cc3ccccc3)c2ncn1[C@H]1CC[C@H](O)CC1` is reported as 15.9 L/kg (male beagle dog, plasma; intravenous, 0.5 mg/kg, single dose).
With `C=C[C@H]1C[N@@]2CC[C@H]1C[C@@H]2[C@@H](O)c1ccnc2ccc(OC)cc12` the inhibition was 87% (CYP2D6; enzyme activity, inhibitor; human, liver microsomes; 10 µM).
`COC(=O)C1CCN(C(=O)c2ccc(NCc3cnc4nc(N)nc(N)c4n3)cc2)CC1` gave an inhibition of -27.7% (CYP2D6; enzyme activity, inhibitor, luciferase; 10 µM).
`O=C[C@H](C[C@@H]1CCNC1=O)NC(=O)[C@H](CC1CCCCC1)NC(=O)c1cc2ccccc2[nH]1` gave an AUC of 14500 ng·h/mL (dog, plasma; intravenous, 8 mg/kg).
`Cc1ncc(C)n2nc(/C=C/c3nc(N4CCCC4)cc(N4CCOCC4)n3)nc12` gave a half-life of 3.7 h (male beagle dog, plasma; oral, 0.3 mg/kg).
For `COC(=O)C1CCN(C(=O)c2ccc(N(C)Cc3cnc4nc(N)nc(N)c4n3)cc2)CC1`, the inhibition was -32.7% (CYP2D6; enzyme activity, inhibitor, luciferase; 10 µM).
The IC50 of `CCC[C@@](N)(CO)CCc1ccc(OCCCCCC(C)C)cc1` is reported as 32 µM (CYP2D6; enzyme activity, inhibitor).
`CN[C@@H](C)C(=O)N[C@H]1CN(C(=O)CC(C)C)CC[C@H]2CC[C@@H](C(=O)NC(c3ccccc3)c3ccccc3)N2C1=O` gave a half-life of 27 h (beagle dog, plasma; oral, 10 mg/kg).
